ChEMBL document CHEMBL4052643, “Development of molecular tools based on the dopamine D3 receptor ligand FAUC 329 showing inhibiting effects on drug and food maintained behavior” (Bioorg Med Chem, 2017)
Activity calls are given as the source filed them. The rule behind the calls is not given here.

What was measured:
D(3) dopamine receptor = D(3) dopamine receptor (Homo sapiens, UniProt P35462); test: Displacement of [3H]spiperone from human D3 receptor expressed in CHO cell membranes
D(2) dopamine receptor [1] = target: T1, D(2) dopamine receptor (Homo sapiens, UniProt P14416); test: Displacement of [3H]spiperone from human D2-long receptor expressed in CHO cell membranes
D(2) dopamine receptor [2] = target: T1, D(2) dopamine receptor; test: Displacement of [3H]spiperone from human D2-short receptor expressed in CHO cell membranes
D(4) dopamine receptor = target: T2, D(4) dopamine receptor (Homo sapiens, UniProt P21917); test: Displacement of [3H]spiperone from human D4 receptor expressed in CHO cell membranes
T2 sequence (P21917 whole entry): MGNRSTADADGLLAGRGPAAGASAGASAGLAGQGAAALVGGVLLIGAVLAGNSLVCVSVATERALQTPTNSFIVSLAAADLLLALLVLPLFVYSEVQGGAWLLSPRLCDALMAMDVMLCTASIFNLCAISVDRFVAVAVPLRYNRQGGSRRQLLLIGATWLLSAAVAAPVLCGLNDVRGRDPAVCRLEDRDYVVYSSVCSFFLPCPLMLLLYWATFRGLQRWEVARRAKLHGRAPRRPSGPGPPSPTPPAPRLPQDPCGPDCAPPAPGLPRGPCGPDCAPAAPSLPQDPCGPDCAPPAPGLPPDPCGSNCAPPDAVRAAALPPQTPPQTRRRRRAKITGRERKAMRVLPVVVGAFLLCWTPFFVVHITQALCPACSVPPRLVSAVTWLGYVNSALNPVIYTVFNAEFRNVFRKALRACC

[3] = target: 5-hydroxytryptamine receptor 2A (Homo sapiens, UniProt P28223); test: Displacement of [3H]ketanserin from human 5-HT2A receptor expressed in HEK293T cell membranes; parameters: species or system HEK-293T
D(1B) dopamine receptor = D(1B) dopamine receptor (Homo sapiens, UniProt P21918); test: Displacement of […] from human D5 receptor expressed in HEK293T cell membranes; parameters: species or system HEK-293T
D(1A) dopamine receptor = D(1A) dopamine receptor (Homo sapiens, UniProt P21728); test: Displacement of […] from human D1 receptor expressed in HEK293T cell membranes; parameters: species or system HEK-293T
[4] = Displacement of […] from porcine cerebral cortex 5-HT1A receptor; parameters: species or system Sus scrofa
Homo sapiens [5] = organism: Homo sapiens; test: Selectivity ratio of Ki for human D4 receptor expressed in CHO cell membranes to Ki for human D3 receptor expressed in CHO cell membranes; type: cell-based
Homo sapiens [6] = organism: Homo sapiens; test: Selectivity ratio of Ki for human D5 receptor expressed in HEK293T cell membranes to Ki for human D3 receptor expressed in CHO cell membranes; type: cell-based
Homo sapiens [7] = organism: Homo sapiens; test: Selectivity ratio of Ki for human D2-long receptor expressed in CHO cell membranes to Ki for human D3 receptor expressed in CHO cell membranes; type: cell-based
Homo sapiens [8] = organism: Homo sapiens; test: Selectivity ratio of Ki for human 5-HT2A receptor expressed in HEK293T cell membranes to Ki for human D3 receptor expressed in CHO cell membranes; type: cell-based
Homo sapiens [9] = organism: Homo sapiens; test: Selectivity ratio of Ki for human D2-short receptor expressed in CHO cell membranes to Ki for human D3 receptor expressed in CHO cell membranes; type: cell-based
[10] = Selectivity ratio of Ki for porcine cerebral cortex 5-HT1A receptor to Ki for human D3 receptor expressed in CHO cell membranes; type: cell-based
Homo sapiens [11] = organism: Homo sapiens; test: Selectivity ratio of Ki for human D1 receptor expressed in HEK293T cell membranes to Ki for human D3 receptor expressed in CHO cell membranes; type: cell-based
[12] = Drug uptake in rat brain ependyma cell layer at 10 to 15 MBq, iv after 60 mins by phosphorus imaging based autoradiography; type: ADME, organism-based; settings: in vivo, 1 h
Procedure, shortened: (§1)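 Rats injected with the [¹⁸F]-labelled radioligand, alone or co-injected with BP897. Coronal brain sections taken at 60 min p.i. for ex-vivo autoradiography and overlaid with HE-stained sections. Uptake expressed as region of interest-to-background ratio, with control animals compared against BP897 co-injected animals.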

[13] = Drug uptake in rat brain calleja islands at 10 to 15 MBq, iv after 60 mins by phosphorus imaging based autoradiography; type: ADME, organism-based, Calleja island; settings: in vivo, 1 h; procedure, shortened: as §1
[14] = Drug uptake in rat brain ventricles at 10 to 15 MBq, iv after 60 mins by phosphorus imaging based autoradiography; type: ADME, organism-based, Brain ventricle; settings: in vivo, 1 h; procedure, shortened: as §1
[15] = Drug uptake in rat brain ventricles at 10 to 15 MBq, iv after 40 mins by PET imaging method; type: ADME, organism-based, Brain ventricle; settings: in vivo
Brain = test: Drug uptake in rat brain at 10 to 15 MBq, iv after 40 mins by PET imaging method; type: ADME, organism-based; settings: in vivo
[16] = Drug uptake in rat pituitary gland at 10 to 15 MBq, iv after 40 mins by PET imaging method; type: ADME, organism-based; settings: in vivo
Procedure, shortened: (§2)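 In vivo PET scan of rats given the [¹⁸F]-labelled radioligand. Whole pituitary gland uptake measured at 40 min p.i. as %ID/g, with or without BP897 pretreatment.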

[17] = Drug uptake in rat pituitary gland at 10 to 15 MBq, iv after 40 mins pretreated with D3 ligand BP897 by PET imaging method; type: ADME, organism-based; settings: in vivo; procedure, shortened: as §2
[18] = Drug uptake in rat brain plexus tissue at 10 to 15 MBq, iv after 60 mins by phosphorus imaging based autoradiography; type: ADME, organism-based; settings: in vivo, 1 h; procedure, shortened: as §1
[19] = Drug uptake in rat brain striatum at 10 to 15 MBq, iv after 60 mins by phosphorus imaging based autoradiography; type: ADME, organism-based; settings: in vivo, 1 h; procedure, shortened: as §1
[20] = target: D(3) dopamine receptor (Rattus norvegicus) (UniProt P19020); test: Displacement of BP897 from D3 receptor in rat brain cortex at 5 MBq after 45 mins by phosphorus imaging based autoradiography; settings: 5 M, tested as the 18F-labelled form
[21] = target: D(3) dopamine receptor (Rattus norvegicus) (UniProt P19020); test: Displacement of BP897 from D3 receptor in rat brain lateral septum nuclei at 5 MBq after 45 mins by phosphorus imaging based autoradiography; settings: 5 M, tested as the 18F-labelled form
[22] = target: D(3) dopamine receptor (Rattus norvegicus) (UniProt P19020); test: Displacement of BP897 from D3 receptor in rat brain striatum at 5 MBq after 45 mins by phosphorus imaging based autoradiography; settings: 5 M, tested as the 18F-labelled form
[23] = target: D(3) dopamine receptor (Rattus norvegicus) (UniProt P19020); test: Displacement of BP897 from D3 receptor in rat brain islands of calleja at 5 MBq after 45 mins by phosphorus imaging based autoradiography; settings: 5 M, tested as the 18F-labelled form
Rhesus monkey [24] = test: Reduction in cocaine-maintained responding in monkey at 0.18 to 0.32 mg/kg, im administered as single dose 15 mins prior to self administration of 0.01 to 0.03 mg/kg, iv per injection of cocaine for 100 mins relative to control; type: functional, Macaca mulatta; parameters: scale not given: the % may be the effect or the level left
Procedure, shortened: (§3)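 Male rhesus monkeys trained to respond for cocaine and food under daily 2 h FR30 sessions. Sessions ran in order: food 1, a 100-min i.v. cocaine (or saline) component, then food 2. Saline pretreatment served as baseline. Values are mean ± S.E.M. of four experiments, with significance by two-tailed t-test (p < 0.05).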

Rhesus monkey [25] = test: Reduction in cocaine-maintained responding in monkey administered im 15 mins prior to self administration of 0.1 mg/kg, iv per injection of cocaine for 100 mins; type: functional, organism-based; settings: Macaca mulatta; procedure, shortened: as §3
Rhesus monkey [26] = test: Reduction in cocaine-maintained responding in monkey at 0.18 to 0.32 mg/kg, im administered as single dose 15 mins prior to self administration of 0.1 mg/kg, iv per injection of cocaine for 100 mins relative to control; type: functional, Macaca mulatta; parameters: scale not given: the % may be the effect or the level left; procedure, shortened: as §3
Rhesus monkey [27] = test: Reduction in cocaine-maintained responding in monkey at 0.18 to 0.32 mg/kg, im administered as single dose 15 mins prior to self administration of 0.003 mg/kg, iv per injection of cocaine for 100 mins relative to control; type: functional, Macaca mulatta; parameters: scale not given: the % may be the effect or the level left; procedure, shortened: as §3
Rhesus monkey [28] = test: Reduction in food reinforcement-maintained behavior in monkey at 0.18 to 0.32 mg/kg, im administered as single dose 15 mins prior to food reinforcement during first component of session relative to control; type: functional, Macaca mulatta; parameters: scale not given: the % may be the effect or the level left; settings: in the assay text read “0.32 mg/kg” for “0.18 to 0.32 mg/kg”; procedure, shortened: as §3
Rhesus monkey [29] = test: Reduction in food reinforcement-maintained behavior in monkey at 0.18 to 0.32 mg/kg, im administered as single dose 15 mins prior to food reinforcement during second component of session relative to control; type: functional, Macaca mulatta; parameters: scale not given: the % may be the effect or the level left; procedure, shortened: as §3
[30] = tested as the 18F-labelled form

Chain of D(1B) dopamine receptor (P21918 whole entry): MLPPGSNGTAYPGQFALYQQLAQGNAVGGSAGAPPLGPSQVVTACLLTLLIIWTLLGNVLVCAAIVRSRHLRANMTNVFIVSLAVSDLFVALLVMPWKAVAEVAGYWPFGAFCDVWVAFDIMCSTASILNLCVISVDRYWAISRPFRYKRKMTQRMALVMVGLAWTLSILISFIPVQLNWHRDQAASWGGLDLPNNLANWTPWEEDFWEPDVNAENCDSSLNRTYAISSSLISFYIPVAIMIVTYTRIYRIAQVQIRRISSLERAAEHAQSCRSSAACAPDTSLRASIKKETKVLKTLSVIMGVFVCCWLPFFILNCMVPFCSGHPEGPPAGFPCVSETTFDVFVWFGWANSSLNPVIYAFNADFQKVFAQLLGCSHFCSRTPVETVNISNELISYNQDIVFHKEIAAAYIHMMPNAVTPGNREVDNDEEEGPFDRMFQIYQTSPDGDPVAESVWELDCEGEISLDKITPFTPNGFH
Chain of D(3) dopamine receptor (P35462 whole entry): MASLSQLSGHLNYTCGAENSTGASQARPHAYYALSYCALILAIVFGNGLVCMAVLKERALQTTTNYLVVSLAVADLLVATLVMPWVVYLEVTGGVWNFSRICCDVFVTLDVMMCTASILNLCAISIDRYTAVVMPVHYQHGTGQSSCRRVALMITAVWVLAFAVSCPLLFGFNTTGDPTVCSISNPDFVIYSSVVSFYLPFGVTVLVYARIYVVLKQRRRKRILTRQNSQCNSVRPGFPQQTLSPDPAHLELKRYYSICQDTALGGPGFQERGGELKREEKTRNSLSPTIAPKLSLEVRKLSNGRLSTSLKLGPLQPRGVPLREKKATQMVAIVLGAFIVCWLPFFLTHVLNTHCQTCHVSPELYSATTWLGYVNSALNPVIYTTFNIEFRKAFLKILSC
T1 sequence (P14416 whole entry): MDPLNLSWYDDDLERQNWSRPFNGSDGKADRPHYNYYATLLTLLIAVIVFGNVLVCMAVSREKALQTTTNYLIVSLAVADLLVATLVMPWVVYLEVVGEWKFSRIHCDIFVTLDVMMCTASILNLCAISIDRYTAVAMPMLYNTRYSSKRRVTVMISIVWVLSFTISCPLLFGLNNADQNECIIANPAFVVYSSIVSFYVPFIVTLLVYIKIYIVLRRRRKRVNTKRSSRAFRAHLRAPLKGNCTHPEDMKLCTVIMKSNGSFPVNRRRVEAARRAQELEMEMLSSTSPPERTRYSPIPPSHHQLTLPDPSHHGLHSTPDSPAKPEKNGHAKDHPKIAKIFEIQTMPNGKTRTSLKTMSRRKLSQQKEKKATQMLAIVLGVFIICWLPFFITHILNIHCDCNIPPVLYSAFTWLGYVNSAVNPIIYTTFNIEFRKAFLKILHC
Chain of D(1A) dopamine receptor (P21728 whole entry): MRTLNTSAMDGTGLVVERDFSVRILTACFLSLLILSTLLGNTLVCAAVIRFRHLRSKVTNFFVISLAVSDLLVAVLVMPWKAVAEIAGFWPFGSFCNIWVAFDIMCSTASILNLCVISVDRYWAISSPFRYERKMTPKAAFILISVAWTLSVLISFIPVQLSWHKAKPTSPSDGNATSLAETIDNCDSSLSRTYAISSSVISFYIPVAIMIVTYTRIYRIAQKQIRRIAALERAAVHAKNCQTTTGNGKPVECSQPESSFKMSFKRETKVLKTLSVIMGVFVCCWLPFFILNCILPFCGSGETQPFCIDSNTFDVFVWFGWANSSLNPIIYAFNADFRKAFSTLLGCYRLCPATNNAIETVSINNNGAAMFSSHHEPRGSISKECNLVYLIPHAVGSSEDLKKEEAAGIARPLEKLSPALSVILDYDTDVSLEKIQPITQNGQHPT
Chain of 5-hydroxytryptamine receptor 2A (P28223 whole entry): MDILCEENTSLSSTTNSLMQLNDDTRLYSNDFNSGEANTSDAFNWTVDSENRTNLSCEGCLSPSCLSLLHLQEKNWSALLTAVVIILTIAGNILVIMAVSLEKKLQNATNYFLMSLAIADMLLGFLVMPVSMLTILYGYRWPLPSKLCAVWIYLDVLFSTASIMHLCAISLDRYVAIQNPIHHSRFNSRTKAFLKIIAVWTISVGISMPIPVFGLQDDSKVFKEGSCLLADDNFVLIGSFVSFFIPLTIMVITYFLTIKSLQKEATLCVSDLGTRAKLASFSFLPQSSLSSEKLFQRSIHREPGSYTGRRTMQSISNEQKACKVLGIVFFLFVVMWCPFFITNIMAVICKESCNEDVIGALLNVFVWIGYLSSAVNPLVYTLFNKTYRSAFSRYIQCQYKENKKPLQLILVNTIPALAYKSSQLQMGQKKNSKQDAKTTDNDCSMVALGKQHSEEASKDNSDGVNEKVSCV
Chain of D(3) dopamine receptor (Rattus norvegicus) (P19020 whole entry): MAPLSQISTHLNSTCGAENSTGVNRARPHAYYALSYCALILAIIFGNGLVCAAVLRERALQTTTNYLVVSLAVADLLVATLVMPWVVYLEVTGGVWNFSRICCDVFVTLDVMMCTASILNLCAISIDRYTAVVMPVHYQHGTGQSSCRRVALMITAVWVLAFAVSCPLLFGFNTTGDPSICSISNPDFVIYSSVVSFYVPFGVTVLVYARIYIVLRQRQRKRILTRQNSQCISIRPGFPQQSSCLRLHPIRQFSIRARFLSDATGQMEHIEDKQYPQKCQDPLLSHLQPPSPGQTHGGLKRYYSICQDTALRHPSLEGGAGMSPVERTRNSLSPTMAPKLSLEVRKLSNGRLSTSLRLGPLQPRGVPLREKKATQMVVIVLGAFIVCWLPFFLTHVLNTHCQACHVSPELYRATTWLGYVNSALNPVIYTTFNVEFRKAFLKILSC

O=C(NCCCCN1CC[N+]2(CCOc3ccccc32)CC1)c1cc2ccccn2n1
Ki (D(3) dopamine receptor): 0.2 µM
Ki (D(2) dopamine receptor [1]): 6.3 µM
Ki (D(2) dopamine receptor [2]): 4.5 µM
Ki (D(4) dopamine receptor): > 10 µM
Ki [3]: > 10 µM
Ki (D(1B) dopamine receptor): > 50 µM
Ki (D(1A) dopamine receptor): 5.7 µM
Ki [4]: 0.9 µM

CC(C)(C)c1nc(N2CCN(CCCCNC(=O)c3cc4ccccc4s3)CC2)cc(C(F)(F)F)n1
Ki (D(3) dopamine receptor): 0.0024 µM
Ki (D(2) dopamine receptor [1]): 4 µM
Ratio Ki (Homo sapiens [5]): 1000 to 20000
Ki (D(2) dopamine receptor [2]): 2.7 µM
Ratio Ki (Homo sapiens [6]): 1000 to 20000
Ratio Ki (Homo sapiens [7]): 1000 to 20000
Ki (D(4) dopamine receptor): > 10 µM
Ki [3]: 7.1 µM
Ratio Ki (Homo sapiens [8]): 1000 to 20000
Ratio Ki (Homo sapiens [9]): 1000 to 20000
Ratio Ki [10]: 1000 to 20000
Ki (D(1B) dopamine receptor): > 10 µM
Ki (D(1A) dopamine receptor): > 10 µM
Ki [4]: > 50 µM
Ratio Ki (Homo sapiens [11]): 1000 to 20000

O=C(NCCCCN1CCN(c2ccccc2OCC[18F])CC1)c1cc2ccccn2n1
Ki (D(3) dopamine receptor): 0.00031 µM
Drug uptake [12]: Active
Drug uptake [13]: Not Active
Drug uptake [14]: Active
Drug uptake [15]: Active
Drug uptake (Brain): Active
Drug uptake [16]: 0.394 % ID/g
Drug uptake [17]: Not Active
Drug uptake [18]: Active
Drug uptake [19]: Not Active

O=C(NCCCCN1CCN(c2ccccc2OCCF)CC1)c1cc2ccccn2n1
inhibition [20]: Active
Ki (D(3) dopamine receptor): 0.00031 µM
Ki (D(2) dopamine receptor [1]): 0.039 µM
inhibition [21]: Active
Ki (D(2) dopamine receptor [2]): 0.021 µM
inhibition [22]: Active
Ratio Ki (Homo sapiens [7]; [30]): 130
Ki (D(4) dopamine receptor): 0.16 µM
Ki [3]: 0.52 µM
Ratio Ki (Homo sapiens [9]; [30]): 68
Ki (D(1B) dopamine receptor): 3.8 µM
inhibition [23]: Active
Ki (D(1A) dopamine receptor): 0.86 µM
Ki [4]: 0.0065 µM

CN(C)C(=O)N[C@H]1CC[C@H](CCN2CCN(c3cccc(Cl)c3Cl)CC2)CC1 [CARIPRAZINE]
Ki (D(1B) dopamine receptor): 7.9 µM

CC(C)(C)c1nc(N2CCN(CCCCNC(=O)c3cc4ccccn4n3)CC2)cc(C(F)(F)F)n1
Ki (D(3) dopamine receptor): 0.0012 µM
Ki (D(2) dopamine receptor [1]): 0.43 µM
Ki (D(2) dopamine receptor [2]): 0.2 µM
Ki (D(4) dopamine receptor): 4.7 µM
Ki [3]: 2.7 µM
Ratio Ki [10]: 8000
Ki (D(1B) dopamine receptor): 5.7 µM
Ki (D(1A) dopamine receptor): 7.5 µM
Ki [4]: 9.8 µM

COc1ccccc1N1CCN(CCCCNC(=O)c2cc3ccccn3n2)CC1
Activity (Rhesus monkey [24]): 70 - 75%
Activity (Rhesus monkey [25]): Dose-dependent effect
Activity (Rhesus monkey [26]): 45%
Activity (Rhesus monkey [27]): <25%
Ki [4]: 0.01 µM
Activity (Rhesus monkey [28]): 30%
Activity (Rhesus monkey [29]): 80%
